Results published in ChEMBL document CHEMBL1155541, “Discovery of 6-chloro-2-trifluoromethyl-7-aryl-7H-imidazo[1,2-a]imidazol-3-ylmethylamines, a novel class of corticotropin-releasing factor receptor type 1 (CRF1R) antagonists” (Bioorg Med Chem Lett, 2010).
Calls of active or inactive are those of the source. The rule behind the calls is not given here.

Tests used:
[1] = biological target: T1, Corticotropin-releasing factor receptor 1 (Homo sapiens, UniProt P34998); experiment: Displacement of [125I] Tyr-o-CRF from human […] expressed in human IMR-32 cells after 100 mins; assay type: cell-based
T1 sequence (P34998 whole entry): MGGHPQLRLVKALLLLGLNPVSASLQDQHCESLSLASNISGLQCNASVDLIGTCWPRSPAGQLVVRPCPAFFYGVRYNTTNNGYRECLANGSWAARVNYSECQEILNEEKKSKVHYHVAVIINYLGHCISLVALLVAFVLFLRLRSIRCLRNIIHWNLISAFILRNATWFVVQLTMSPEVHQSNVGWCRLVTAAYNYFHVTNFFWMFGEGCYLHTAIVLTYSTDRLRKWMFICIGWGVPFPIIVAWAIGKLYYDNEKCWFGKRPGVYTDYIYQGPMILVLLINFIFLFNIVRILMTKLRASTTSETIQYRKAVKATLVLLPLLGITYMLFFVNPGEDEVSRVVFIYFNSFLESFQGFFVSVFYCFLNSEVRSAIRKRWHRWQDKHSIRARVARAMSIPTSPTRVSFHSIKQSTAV
How it was run: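 Membranes from transformed IMR-32 cells incubated with 100 pM [125I]Tyr-o-CRF and increasing test-compound concentrations, 100 min, 25 °C. Buffer: 50 mM Tris pH 7.2, 10 mM MgCl2, 0.5% BSA, 0.005% Triton X-100, aprotinin, leupeptin. Stopped with ice-cold 50 mM Tris pH 7.4, 0.2% BSA. Nonspecific binding defined with o-CRF. Values given as Ki.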

[2] = biological target: T2, Corticotropin-releasing factor receptor 1 (Homo sapiens) (UniProt P34998); experiment: Antagonist activity at human CRF1 receptor expressed in human IMR-32 cells assessed as inhibition of CRF-stimulated cAMP production; assay type: functional, cell-based
T2 sequence (whole entry): T1 sequence (P34998 whole entry)

In the case of CCCN(Cc1ccccc1)Cc1c(C(F)(F)F)nc2n(-c3c(C)cc(C)cc3C)c(Cl)cn12, the Ki [1] is reported as 170 nM and the Activity [2] is reported as “Active”.

CCCN(CCC(F)(F)F)Cc1c(C(F)(F)F)nc2n(-c3c(C)cc(C)cc3C)c(Cl)cn12 was tested, and the Ki [1] was 12 nM and the Activity [2] was “Active”.

For Cc1cc(C)c(-n2c(Cl)cn3c(CN(C)CCc4ccccc4)c(C(F)(F)F)nc23)c(C)c1, the Ki [1] was 150 nM and the Activity [2] was “Active”.

In the case of CCCN(Cc1cccc(F)c1)Cc1c(C(F)(F)F)nc2n(-c3c(C)cc(C)cc3C)c(Cl)cn12, the Ki [1] is reported as 260 nM and the Activity [2] is reported as “Active”.

In the case of CCCCN(Cc1ccccc1)Cc1c(C(F)(F)F)nc2n(-c3c(C)cc(C)cc3C)c(Cl)cn12, the Ki [1] is reported as 130 nM and the Activity [2] is reported as “Active”.

For CCCCN(CC)Cc1c(C(F)(F)F)nc2n(-c3c(C)cc(C)cc3C)c(Cl)cn12, the Ki [1] was 78 nM and the Activity [2] was “Active”.

C=CCN(CCC)Cc1c(C(F)(F)F)nc2n(-c3c(C)cc(C)cc3C)c(Cl)cn12 was tested, and the Ki [1] was 4.5 nM and the Activity [2] was “Active”.

CCCN(Cc1c(C(F)(F)F)nc2n(-c3c(C)cc(C)cc3Cl)c(Cl)cn12)CC1CC1 was tested, and the Ki [1] was 4.2 nM and the Activity [2] was “Active”.

For Cc1cc(C)c(-n2c(Cl)cn3c(CN(C)CCc4ccncc4)c(C(F)(F)F)nc23)c(C)c1, the Ki [1] was 7600 nM and the Activity [2] was “Active”.

With CCCCN(C)Cc1c(C(F)(F)F)nc2n(-c3c(C)cc(C)cc3C)c(Cl)cn12 the Ki [1] was 310 nM and the Activity [2] was “Active”.

In the case of CCN(CCc1ccccc1)Cc1c(C(F)(F)F)nc2n(-c3c(C)cc(C)cc3C)c(Cl)cn12, the Ki [1] is reported as 6 nM and the Activity [2] is reported as “Active”.

With Cc1cc(C)c(-n2c(Cl)cn3c(CN4CC=CCC4)c(C(F)(F)F)nc23)c(C)c1 the Ki [1] was 760 nM and the Activity [2] was “Active”.

With Cc1cc(C)c(-n2c(Cl)cn3c(CN(CCC(F)(F)F)Cc4ccc(Cl)cc4)c(C(F)(F)F)nc23)c(C)c1 the Ki [1] was 12 nM and the Activity [2] was “Active”.

CCCN(Cc1c(C(F)(F)F)nc2n(-c3c(C)cc(C)cc3C)c(Cl)cn12)CC(F)(F)F was tested, and the Ki [1] was 8.3 nM and the Activity [2] was “Active”.

Cc1cc(C)c(-n2c(Cl)cn3c(CN(CCC4CC4)CC(F)(F)F)c(C(F)(F)F)nc23)c(C)c1 was tested, and the Ki [1] was 6.3 nM and the Activity [2] was “Active”.

For Cc1cc(C)c(-n2c(Cl)cn3c(CN4CCCC4c4ccccc4)c(C(F)(F)F)nc23)c(C)c1 (stereo not given), the Ki [1] was over 7000 nM and the Activity [2] was “Active”.

With Cc1cc(C)c(-n2c(Cl)cn3c(CN(CC4CCC4)CC(F)(F)F)c(C(F)(F)F)nc23)c(C)c1 the Ki [1] was 13 nM and the Activity [2] was “Active”.

In the case of C=CCN(CC=C)Cc1c(C(F)(F)F)nc2n(-c3c(C)cc(C)cc3C)c(Cl)cn12, the Ki [1] is reported as 13 nM and the Activity [2] is reported as “Active”.

With Cc1cc(C)c(-n2c(Cl)cn3c(CN4CCSCC4)c(C(F)(F)F)nc23)c(C)c1 the Ki [1] was 920 nM and the Activity [2] was “Active”.

With CCCN(CC1CC1)C(=O)c1c(C(F)(F)F)nc2n(-c3c(C)cc(C)cc3C)c(Cl)cn12 the Ki [1] was 33 nM and the Activity [2] was “Active”.

With CCN(Cc1c(C(F)(F)F)nc2n(-c3c(C)cc(C)cc3C)c(Cl)cn12)CC1CC1 the Ki [1] was 9 nM and the Activity [2] was “Active”.

For Cc1cc(C)c(-n2c(Cl)cn3c(CN4CCCCC4C)c(C(F)(F)F)nc23)c(C)c1 (stereo not given), the Ki [1] was 1600 nM and the Activity [2] was “Active”.

Cc1cc(C)c(-n2c(Cl)cn3c(CN(CCC(F)(F)F)Cc4ccccc4)c(C(F)(F)F)nc23)c(C)c1 was tested, and the Ki [1] was 43 nM and the Activity [2] was “Active”.

With Cc1cc(C)c(-n2c(Cl)cn3c(CN(CCc4ccccc4)CCC(F)(F)F)c(C(F)(F)F)nc23)c(C)c1 the Ki [1] was 1900 nM and the Activity [2] was “Active”.

Cc1cc(C)c(-n2c(Cl)cn3c(CN4CCCC(C)C4)c(C(F)(F)F)nc23)c(C)c1 (stereo not given) was tested, and the Ki [1] was 5800 nM and the Activity [2] was “Active”.

In the case of CCCN(CC1CC1)C(=O)c1c(C)nc2n(-c3c(C)cc(C)cc3C)c(Cl)cn12, the Ki [1] is reported as 61 nM and the Activity [2] is reported as “Active”.

For CCCN(Cc1c(C(F)(F)F)nc2n(-c3c(C)cc(C)cc3C)c(Cl)cn12)CC1CC1, the Ki [1] was 9.1 nM and the Activity [2] was “Active”.

CCCN(Cc1c(C(F)(F)F)nc2n(-c3c(C)cc(C)cc3C)c(Cl)cn12)CC1CCC1 was tested, and the Ki [1] was 5.3 nM and the Activity [2] was “Active”.

With Cc1cc(C)c(-n2c(Cl)cn3c(CN(C)CCc4ccccn4)c(C(F)(F)F)nc23)c(C)c1 the Ki [1] was 4300 nM and the Activity [2] was “Active”.

In the case of CCN(Cc1ccccc1)Cc1c(C(F)(F)F)nc2n(-c3c(C)cc(C)cc3C)c(Cl)cn12, the Ki [1] is reported as 350 nM and the Activity [2] is reported as “Active”.
